Screening results deposited in PubChem BioAssay by several laboratories.
Wee1 degr inh: human Wee1 degradation inhibition, primary screen; HeLa Luc-Wee1K328M stability, luciferase luminescence; 100% = proteasome inhibitor MG132 effect; reporter increase, % at 5 µM; 1.2% of 220,000 active; AID 1321;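 active = activation above the mean of all tested compounds plus 3 SD, set per screening run, cut at about 8.8% in these data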;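 also: cells exposed to compound for 20 h before luminescence read; 0% = DMSO alone and 100% = MG132 at 30 µM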
Efa HMGR inh: inhibitors of class II HMG-CoA reductase from Enterococcus faecalis. 0.41% of 190,000 active. AID 1066. purified E. faecalis HMGR, NADPH absorbance 340 nm kinetic. inhibition, % at 10 µM;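 active = inhibition above a set limit, the median over all tested compounds plus 3 SD, cut at about 9.5% in these data; inconclusive = no clear call, values can overlap the other calls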;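 also: enzyme runs in reverse so mevalonate oxidation gives rising NADPH absorbance; 0% = complete reaction with DMSO and 100% = background rate lacking mevalonate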
Runt-SMMHC FRET: blocks binding of human RUNX1 Runt domain to CBFb-SMMHC; Q01196+Q13951; Cerulean-Runt/Venus-CBFb-SMMHC FRET ratio 530/480, 1 h; inhibition, % at 20 µM; 0.74% of 220,000 active; AID 1434;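 active = mean inhibition across duplicate retests at 20 µM reaching about 50%, limit read from the data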;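 also: 0% = DMSO wells and 100% = wells with excess untagged CBFb-SMMHC; inhibitors lower the FRET ratio by blocking Runt binding to CBFb-SMMHC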
PHOSPHO1 block: inhibitors of human PHOSPHO1 phosphatase; inhibition, % at 13.3 µM; 1.1% of 290,000 active; Q8TCT1; recombinant PHOSPHO1, absorbance phosphatase assay; in the data active = inhibition above about 60%
Target sequence (Q8TCT1 whole entry, looked up): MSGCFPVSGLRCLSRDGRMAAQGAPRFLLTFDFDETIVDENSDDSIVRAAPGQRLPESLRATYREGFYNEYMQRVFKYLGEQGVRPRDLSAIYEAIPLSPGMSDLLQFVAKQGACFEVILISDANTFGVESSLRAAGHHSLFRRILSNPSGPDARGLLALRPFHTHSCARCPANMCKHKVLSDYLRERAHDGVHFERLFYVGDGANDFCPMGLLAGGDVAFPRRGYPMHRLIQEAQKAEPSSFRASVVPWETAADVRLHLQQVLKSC
Runt-CBFb FRET: blocks binding of human RUNX1 Runt domain to CBFb. Q01196+Q13951. Cerulean-Runt/Venus-CBFb FRET ratio 530/480, 1 h. inhibition, % at 20 µM. 0.46% of 220,000 active;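 active = inhibition over about 50% at 20 µM in the single-dose screen, limit read from the data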;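 also: 0% = DMSO wells and 100% = excess unlabeled CBFb competitor control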
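Measured by: fluorescence energy transfer, 422 nm excitation, 530/480 nm emission; test system: Cerulean-tagged RUNX1 Runt domain (FRET donor) fusion protein; buffer or medium: Tris pH 7.5 buffer with BSA; compound: one dose, 20 µM compound, 1% DMSO; times: two 1 h room-temperature incubations shielded from light; benchmarks: unlabeled CBFb 5 µM, positive control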
RanGTP-Imp inh: disruptors of Ran-importin-beta complex formation – biochemical, FRET, CFP-Ran, YFP-importin-beta, homogeneous, primary screen; cell-free CFP-Ran/YFP-importin-beta FRET ratio; inhibition, % (test concentration not listed); 1.1% of 300,000 active; AID 2216;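 active = more than half of the replicate wells show a fall in the fluorescence ratio signal beyond about 16%, limit read from the data, passing the limit was not always enough; inconclusive = exactly half of the replicate wells pass the set limit; inactive = fewer than half of replicates pass the limit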;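 also: 0% = DMSO wells and 100% = Ran loaded with GDP instead of GTP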
* hit, by the source's call; ? = inconclusive; . = no result given. Most compounds without a hit are left out; they make up all but 3.4% or so of the library.

SMILES | Wee1 degr inh | Efa HMGR inh | Runt-SMMHC FRET | PHOSPHO1 block | Runt-CBFb FRET | RanGTP-Imp inh
C/C(=N/NC(=O)c1ccccc1)c1ccc(NC(=O)C(F)(F)F)cc1 | 1 | 0 | -1 | 3 | 0 | 31*
O=C(Nc1ccc(-c2cn3c(n2)SCC3)cc1)c1ccc2c(c1)OCO2 | 2 | 13* | -2 | 6 | 2 | 0
CN(C)CCNC(=O)c1cc2c(s1)-c1ccccc1OC2 | -1 | 1 | 10 | -12 | 4 | 2
CCc1cc2c3c(c(=O)oc2cc1O)CCCC3 | 8 | -1 | 144* | -14 | 96* | ?
COc1ccc(NC(=O)C2CC(=O)n3cnnc3S2)cc1 (stereo unspecified) | -2 | -3 | 2 | 104* | 12 | 0
Cc1nnc(NC(=O)CSc2nc3ccccc3[nH]2)s1 | -1 | 3 | -2 | 33 | 2 | 5
CCOC(=O)CSc1nc2ccc(N)cc2s1 | 0 | -4 | -3 | 83* | 6 | 0
Cc1nn(C(=O)CCCC(=O)NCc2ccccc2)c2ccccc12 | . | . | . | 32 | . | 4
Cc1ccccc1SCCNC(=O)c1ccccc1Br | -3 | 5 | -2 | 60* | -1 | 1
CCOc1ccc(N(CC(N)=O)S(=O)(=O)c2ccc(F)cc2)cc1 | 0 | 0 | -3 | 3 | 0 | 0
COc1ccc(C(=O)Nc2ccccc2C(=O)Nc2ccc(C(=O)O)cc2)cc1 | . | . | . | 9 | . | -4
COc1ccc(-n2nc3c(c2NC(=O)COc2ccccc2)CS(=O)C3)cc1 (stereo unspecified) | . | . | . | -12 | . | 2
O=C(NCc1n[nH]c(=S)n1-c1cccc(Cl)c1)c1ccc(S(=O)(=O)N2CCCC2)cc1 | 11* | -5 | 5 | -31 | 9 | 0
COc1cc(C2SCC(=O)N2Cc2ccccc2)ccc1O (stereo unspecified) | . | . | . | 39 | . | 17*
COc1ccc(N2CCN(S(=O)(=O)CCNC(=O)c3ccc(Br)o3)CC2)cc1 | . | . | . | 65* | . | -1
COCCCn1c(C)c(C(C)=O)cc(NC(=O)c2ccccc2)c1=O | -3 | 11* | -3 | 49 | -1 | 0
Cc1ccccc1N(C(=O)c1cccs1)c1nc2ccccc2s1 | 0 | -1 | -1 | 5 | 1 | -5
O=C(Nc1ccnn1C1CCN(C(=O)c2cc(Cl)ccc2F)CC1)C1CCOC1 (stereo unspecified) | . | . | . | 2 | . | 0
N#CC1=C2N=C(N)c3c(sc4c3CCCCC4)N2C2=C(C(=O)CCC2)C1c1ccccc1 (stereo unspecified) | 1 | 4 | -52 | 70* | -2 | -5
COc1cc2cc(CN(CCCN3CCOCC3)C(=O)Nc3ccccc3F)c(=O)[nH]c2cc1OC | 9.2* | -4 | 0 | 0 | -3 | 2
Cc1ccc(C(=O)O)cc1-n1c(C)cc(C=O)c1C | 1 | -8 | 90* | 37 | 23 | 2
CCc1ccc(NC(=S)N2CCCCCCC2)cc1 | 0 | 3 | 4 | 68* | -2 | 0
CCC(C(=O)NCCC1=CCCCC1)n1nc(C)c2c(C)n(-c3ccccc3)nc2c1=O (stereo unspecified) | . | . | . | 59 | . | 1
O=C(NCc1ccccc1)/C(=C/c1ccc([N+](=O)[O-])cc1)NC(=O)c1ccco1 | . | . | . | 22 | . | -9
CCCN(CCC)c1nc2ccccc2nc1C(C#N)C(=O)OCCOC (stereo unspecified) | 3 | -4 | 4 | 5 | 12 | 37*
O=C(NCC(c1cccs1)N1CCOCC1)c1cc(S(=O)(=O)N2CCOCC2)ccc1F (stereo unspecified) | . | . | . | . | . | 0
CCC(=O)Nc1cccc(-n2nnnc2SCC(=O)N(C(C)C)C(C)C)c1 | 2 | -1 | -1 | 52 | -3 | 4
Cn1c(-c2ccc(N)cc2)nc2ccccc21 | -2 | -1 | 3 | 40 | 0 | .
